Test results reported in ChEMBL document CHEMBL2150928, “Symmetric kv1.5 blockers discovered by focused screening” (ACS Med Chem Lett, 2012).
Converted amounts (≈) assume the structure as drawn. One block for each compound: values may come before it. The source made the active and inactive calls. The calls are words filed in the database; no cut-off is given here.

Experiments:
[1] = molecular target: Potassium voltage-gated channel subfamily A member 5 (Homo sapiens, UniProt P22460); experiment: Inhibition of human Kv1.5 ion channel after 3 mins by high-throughput planar patch clamp assay
Chain of Potassium voltage-gated channel subfamily A member 5 (P22460 whole entry): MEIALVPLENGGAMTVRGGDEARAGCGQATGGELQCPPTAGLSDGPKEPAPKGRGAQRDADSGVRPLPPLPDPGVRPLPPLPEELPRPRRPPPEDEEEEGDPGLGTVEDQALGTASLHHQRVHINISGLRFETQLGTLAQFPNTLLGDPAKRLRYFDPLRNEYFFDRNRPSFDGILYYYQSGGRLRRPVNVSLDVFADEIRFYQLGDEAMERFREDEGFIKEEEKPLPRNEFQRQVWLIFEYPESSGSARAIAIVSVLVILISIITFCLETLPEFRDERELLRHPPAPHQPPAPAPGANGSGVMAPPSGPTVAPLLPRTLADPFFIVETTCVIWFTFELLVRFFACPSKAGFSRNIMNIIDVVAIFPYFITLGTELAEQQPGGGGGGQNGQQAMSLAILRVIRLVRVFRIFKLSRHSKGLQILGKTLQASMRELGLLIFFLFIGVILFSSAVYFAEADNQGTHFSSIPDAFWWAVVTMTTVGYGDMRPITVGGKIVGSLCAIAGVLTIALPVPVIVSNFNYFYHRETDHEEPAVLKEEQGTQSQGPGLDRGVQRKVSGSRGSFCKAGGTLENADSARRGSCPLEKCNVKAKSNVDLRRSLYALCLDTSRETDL
Outline: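 Electrophysiology run on IonWorks high-throughput planar patch clamp, following a previously published method. IC50 values come from concentration-response testing of compounds retested for LC/MS purity.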

[2] = Aqueous solubility of the compound at pH 7.4 after 24 hrs; format: physicochemical; details: aqueous medium
[3] = Fraction unbound in human plasma; format: ADME, cell-free
Cytochrome P450 3A4 = Cytochrome P450 3A4 (Homo sapiens, UniProt P08684); experiment: Inhibition of human recombinant CYP3A4 expressed in Escherichia coli; format: ADME
Chain of Cytochrome P450 3A4 (P08684 whole entry): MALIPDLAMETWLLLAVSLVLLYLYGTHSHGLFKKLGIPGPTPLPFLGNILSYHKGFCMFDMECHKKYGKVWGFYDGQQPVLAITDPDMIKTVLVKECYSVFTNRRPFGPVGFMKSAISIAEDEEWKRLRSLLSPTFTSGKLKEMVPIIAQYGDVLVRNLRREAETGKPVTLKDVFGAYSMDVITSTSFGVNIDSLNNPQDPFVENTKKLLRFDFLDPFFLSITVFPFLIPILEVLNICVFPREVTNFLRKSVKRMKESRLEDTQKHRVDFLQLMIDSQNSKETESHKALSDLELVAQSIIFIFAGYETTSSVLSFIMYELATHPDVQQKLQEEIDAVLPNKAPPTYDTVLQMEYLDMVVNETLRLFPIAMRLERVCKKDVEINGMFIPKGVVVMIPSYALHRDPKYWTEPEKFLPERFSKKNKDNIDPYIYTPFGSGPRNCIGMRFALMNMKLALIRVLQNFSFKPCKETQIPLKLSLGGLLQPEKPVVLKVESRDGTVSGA

[4] = Apparent permeability from apical to basolateral side of human Caco2 cells; format: ADME, cell-based; details: Caco-2
[5] = Dissociation constant, pKa of the compound; format: physicochemical
[6] = Oral bioavailability in rat; format: ADME, organism-based; details: in vivo
[7] = molecular target: Voltage-gated inwardly rectifying potassium channel KCNH2 (Homo sapiens, UniProt Q12809); experiment: Inhibition of human ERG expressed in CHOK1 cells; format: cell-based, CHO-K1
Chain of Voltage-gated inwardly rectifying potassium channel KCNH2 (Q12809 whole entry): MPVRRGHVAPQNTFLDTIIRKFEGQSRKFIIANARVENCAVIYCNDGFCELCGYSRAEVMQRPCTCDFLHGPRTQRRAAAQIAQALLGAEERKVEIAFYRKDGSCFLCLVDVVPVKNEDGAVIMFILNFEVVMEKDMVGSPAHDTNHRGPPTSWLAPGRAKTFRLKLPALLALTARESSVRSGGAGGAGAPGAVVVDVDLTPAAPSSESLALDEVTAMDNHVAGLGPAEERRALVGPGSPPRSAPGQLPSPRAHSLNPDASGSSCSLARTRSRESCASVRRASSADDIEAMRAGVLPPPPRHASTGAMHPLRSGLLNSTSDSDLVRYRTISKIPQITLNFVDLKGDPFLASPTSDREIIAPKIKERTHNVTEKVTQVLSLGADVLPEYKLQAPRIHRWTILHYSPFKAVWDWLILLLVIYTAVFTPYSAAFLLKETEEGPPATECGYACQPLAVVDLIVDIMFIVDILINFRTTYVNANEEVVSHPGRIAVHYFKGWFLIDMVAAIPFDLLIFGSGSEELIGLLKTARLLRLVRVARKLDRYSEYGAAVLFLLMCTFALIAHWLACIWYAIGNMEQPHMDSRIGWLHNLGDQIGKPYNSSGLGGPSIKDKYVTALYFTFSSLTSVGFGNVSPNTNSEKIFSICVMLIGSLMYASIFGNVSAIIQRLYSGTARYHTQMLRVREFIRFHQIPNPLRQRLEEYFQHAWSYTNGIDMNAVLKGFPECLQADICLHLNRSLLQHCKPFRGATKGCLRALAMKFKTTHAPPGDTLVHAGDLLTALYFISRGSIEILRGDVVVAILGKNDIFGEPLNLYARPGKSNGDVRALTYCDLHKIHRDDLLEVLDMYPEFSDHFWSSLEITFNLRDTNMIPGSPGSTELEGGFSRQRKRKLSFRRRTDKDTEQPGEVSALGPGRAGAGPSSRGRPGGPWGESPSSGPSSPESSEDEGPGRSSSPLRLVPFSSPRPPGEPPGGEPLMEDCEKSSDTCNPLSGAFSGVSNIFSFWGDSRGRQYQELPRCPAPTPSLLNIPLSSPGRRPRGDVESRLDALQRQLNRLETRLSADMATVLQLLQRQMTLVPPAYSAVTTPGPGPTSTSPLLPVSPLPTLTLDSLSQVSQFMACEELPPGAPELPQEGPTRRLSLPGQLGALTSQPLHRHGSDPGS

[8] = Intrinsic clearance in human hepatocytes assessed per million cells; format: ADME, cell-based, Hepatocyte; details: read-out: CLH
Cytochrome P450 2D6 = Cytochrome P450 2D6 (Homo sapiens, UniProt P10635); experiment: Inhibition of human recombinant CYP2D6 expressed in Escherichia coli; format: ADME
Chain of Cytochrome P450 2D6 (P10635 whole entry): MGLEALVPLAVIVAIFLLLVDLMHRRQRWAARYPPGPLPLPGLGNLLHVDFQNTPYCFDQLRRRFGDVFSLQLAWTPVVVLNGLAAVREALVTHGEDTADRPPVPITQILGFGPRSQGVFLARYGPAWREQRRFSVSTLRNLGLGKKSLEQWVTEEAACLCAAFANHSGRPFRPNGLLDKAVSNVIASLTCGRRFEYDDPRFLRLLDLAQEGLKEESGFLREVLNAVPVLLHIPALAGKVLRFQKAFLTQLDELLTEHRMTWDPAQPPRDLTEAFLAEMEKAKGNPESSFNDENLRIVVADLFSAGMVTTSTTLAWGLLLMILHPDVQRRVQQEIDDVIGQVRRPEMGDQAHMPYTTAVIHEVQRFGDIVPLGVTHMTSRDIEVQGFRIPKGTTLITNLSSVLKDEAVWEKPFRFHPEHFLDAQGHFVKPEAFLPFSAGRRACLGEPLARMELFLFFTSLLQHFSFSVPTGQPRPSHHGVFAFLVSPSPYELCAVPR

[9] = Octanol-water distribution coefficient, log D of the compound at pH 7.4 by shake-flask method; format: physicochemical
[10] = Intrinsic clearance in human liver microsomes at 50 uM up to 45 mins; format: ADME, Microsome; details: read-out: CLH
[11] = Clearance in iv dosed rat; format: ADME, organism-based; details: in vivo
[12] = Half life in iv dosed rat; format: ADME, organism-based; details: in vivo
[13] = Volume of distribution at steady state in iv dosed rat; format: ADME, organism-based; details: in vivo, read-out: Vdss

SMILES: O[C@@H](c1ccccc1)[C@H](c1ccccc1)N1CCCC1
- inhibition [1]: inactive

- inhibition [1]: inactive
SMILES: OC(c1ccccc1)C(c1ccccc1)N1CCNCC1 (centres undefined)

SMILES: CCCOc1ccc(C(O)C(c2ccccc2)N2CCCC2)cc1 (centres undefined)
- inhibition [1]: inactive

SMILES: c1ccc([C@@H]([C@H](c2ccccc2)N2CCCCC2)N2CCCCC2)cc1
- solubility at 24 h [2]: 81 µM (≈ 28.2 µg/mL)
- fraction unbound [3]: 0.099
- IC50 (Cytochrome P450 3A4): 15.8 µM
- Papp A→B [4]: 10.2 ×10⁻⁶ cm/s
- pKa [5]: 11.4
- IC50 [1]: 0.2 µM
- bioavailability [6]: 26.6%
- IC50 [7]: 31.6 µM
- hepatocyte CLint [8]: < 4 µL/min/1e6 cells
- IC50 (Cytochrome P450 2D6): 0.316 µM
- logD [9]: 4.1
- microsomal CLint at 50 µM [10]: 17.6 µL/min/mg

SMILES: O[C@@H](c1ccccc1)[C@H](c1ccccc1)N1CCOCC1
- inhibition [1]: inactive

SMILES: CC(C)[C@@H]1CC[C@@H](C)C[C@@H]1P(=O)(c1ccccc1)c1ccccc1
- logD [9]: 6

SMILES: c1ccc([C@H]([C@@H](c2ccccc2)N2CCCCC2)N2CCCCC2)cc1
- solubility at 24 h [2]: 95 µM (≈ 33.1 µg/mL)
- fraction unbound [3]: 0.065
- IC50 (Cytochrome P450 3A4): 20 µM
- clearance [11]: 13.1 mL/min/kg
- Papp A→B [4]: 10.3 ×10⁻⁶ cm/s
- pKa [5]: 11
- half-life [12]: 15.1 h
- IC50 [1]: 0.2 µM
- bioavailability [6]: 103%
- IC50 [7]: 25.1 µM
- Vd [13]: 16.4 L/kg
- hepatocyte CLint [8]: < 4 µL/min/1e6 cells
- IC50 (Cytochrome P450 2D6): 0.126 µM
- logD [9]: 4
- microsomal CLint at 50 µM [10]: 14.1 µL/min/mg

SMILES: O[C@@H](c1ccccc1)[C@@H](c1ccccc1)N1CCCCC1
- inhibition [1]: inactive

- inhibition [1]: inactive
SMILES: O=C(Cc1ccccc1)N[C@@H](c1ccccc1)[C@@H](O)c1ccccc1

- solubility at 24 h [2]: 100 µM (≈ 32 µg/mL)
- fraction unbound [3]: 0.17
- IC50 (Cytochrome P450 3A4): 12.6 µM
- clearance [11]: 10.8 mL/min/kg
- Papp A→B [4]: 13.3 ×10⁻⁶ cm/s
- pKa [5]: 10.5
- half-life [12]: 7.1 h
- IC50 [1]: 0.3 µM
- bioavailability [6]: 48.9%
- Vd [13]: 6.4 L/kg
- hepatocyte CLint [8]: < 4 µL/min/1e6 cells
- IC50 (Cytochrome P450 2D6): 0.316 µM
- logD [9]: 3.3
- microsomal CLint at 50 µM [10]: 21.6 µL/min/mg
SMILES: c1ccc([C@@H]([C@H](c2ccccc2)N2CCCC2)N2CCCC2)cc1
- IC50 [7]: 31.6 µM

- inhibition [1]: inactive
SMILES: CC(=O)NC(c1ccccc1)C(O)c1ccccc1 (centres undefined)

SMILES: OC(c1ccccc1)C(NC1CCCCC1)c1ccccc1 (centres undefined)
- inhibition [1]: inactive

SMILES: CN(C)[C@@H](c1ccccc1)[C@@H](O)c1ccccc1
- inhibition [1]: inactive

- inhibition [1]: inactive
SMILES: c1ccc(C2NCCOC2c2ccccc2)cc1 (centres undefined)

SMILES: NC(c1ccccc1)C(O)c1ccccc1 (centres undefined)
- inhibition [1]: inactive

- solubility at 24 h [2]: 92 µM (≈ 29.5 µg/mL)
- fraction unbound [3]: 0.17
- IC50 (Cytochrome P450 3A4): 12.6 µM
- clearance [11]: 91.8 mL/min/kg
- Papp A→B [4]: 14 ×10⁻⁶ cm/s
- pKa [5]: 10.4
- half-life [12]: 1 h
- IC50 [1]: 0.6 µM
- bioavailability [6]: 15.6%
- Vd [13]: 7.9 L/kg
- hepatocyte CLint [8]: < 4 µL/min/1e6 cells
- IC50 (Cytochrome P450 2D6): 0.2 µM
- logD [9]: 3.2
- microsomal CLint at 50 µM [10]: 12 µL/min/mg
SMILES: c1ccc([C@H]([C@@H](c2ccccc2)N2CCCC2)N2CCCC2)cc1
- IC50 [7]: 31.6 µM
